The EC50 is the concentration giving half of the maximal effect. In general, IC50 refers to the concentration that gives 50% inhibition. The term logD denotes lipophilicity at a set pH, counting ionised and neutral species. For orientation: bioavailability means the share of a dose that reaches the circulation, judged against a reference dose that is usually intravenous. The term Cmax denotes the peak of the concentration-time curve. Broadly, the Tmax is the time at which the peak concentration occurs. Usually AUC(0-t) stands for the area under the concentration-time curve up to a stated or last time point. Usually half-life stands for the time needed for the level to fall by half in the phase considered.

The record followed here is ChEMBL document CHEMBL2016448, “Discovery of new piperidine amide triazolobenzodiazepinones as intestinal-selective CCK1 receptor agonists” (Bioorg Med Chem Lett, 2012).

Series [1] concerns the target T1, Cholecystokinin receptor type A (Homo sapiens, UniProt P32238).
T1 sequence (P32238 whole entry): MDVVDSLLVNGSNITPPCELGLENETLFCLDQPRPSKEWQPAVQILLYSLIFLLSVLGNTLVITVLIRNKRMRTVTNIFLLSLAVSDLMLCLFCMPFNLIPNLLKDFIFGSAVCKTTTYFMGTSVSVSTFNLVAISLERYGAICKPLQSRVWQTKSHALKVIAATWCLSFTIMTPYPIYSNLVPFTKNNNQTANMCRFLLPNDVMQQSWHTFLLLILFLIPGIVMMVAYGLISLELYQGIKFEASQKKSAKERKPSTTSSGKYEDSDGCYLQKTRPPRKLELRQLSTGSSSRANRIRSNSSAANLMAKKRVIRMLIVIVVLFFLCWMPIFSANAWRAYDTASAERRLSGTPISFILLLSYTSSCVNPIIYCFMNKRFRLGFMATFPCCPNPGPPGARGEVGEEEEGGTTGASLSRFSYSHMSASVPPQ
The series is described as follows: Agonist activity at human CCK1 receptor assessed as increase in CCK8-induced calcium release incubated in dark for 30 mins followed by light incubation for 30 mins measured by FLIPR assay. The class given is functional. A digest of the protocol:
(§1)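 FLIPR functional assay in CHO cells expressing human CCK1R. Agonism expressed as % of the CCK-8 peptide response. Initial screen at 30 µM, with >30% counted as active. Actives then run as full dose–response. EC50 is the geometric mean of at least 2 independent experiments.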

Series [2] addresses T2, Cholecystokinin receptor type A (Homo sapiens) (UniProt P32238).
T2 sequence (whole entry): T1 sequence (P32238 whole entry)
The series is described as follows: Agonist activity at human CCK1 receptor assessed as increase in CCK8-induced calcium release incubated in dark for 30 mins followed by light incubation for 30 mins measured by FLIPR assay relative to CCK8. The class given is functional. An outline of the steps:
as §1

For series [3], the target named is T1, Cholecystokinin receptor type A. The series is described as follows: Displacement of [125I]-CCK-8 from human CCK1 receptor expressed in CHO cells after 90 mins by liquid scintillation counting. (Displacement assays read how much labelled ligand stays bound in the presence of the test substance.)
Series [4] can be described thus: Lipophilicity, log D of the compound at pH 7.4. The class given is physicochemical. As to conditions: buffer, read-out: logD.
Series [5] is described as follows: Free intrinsic clearance in human microsomes. The class given is ADME, Microsome. An outline of the steps:
(§2)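 Intrinsic clearance measured in human liver microsomes. The free value is corrected for microsomal binding.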

The test system of series [6] is Mus musculus. The series is described as follows: Antiobesity in C57Bl/6J mouse assessed as reduction in gall bladder weight at 0.6 mg/kg, po measured after 1 hr relative to control. It is filed as functional. Also on record: scale not given: the % may be the effect or the level left.
Series [7] in a line: Drug excretion in Sprague-Dawley rat bile at 1 mg/kg, iv measured after 24 hrs. The class given is ADME, organism-based. On the set-up: dose 1 mg/kg, route intravenous. The conditions noted are these: read-out: Ae. An outline of the steps:
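Bile-cannulated rats dosed iv at 1 mg/kg. Bile collected over 24 h and % of dose excreted into bile determined.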

Series [8] in a line: Intrinsic clearance in human microsomes. It is filed as ADME, Microsome. An outline of the steps: as §2
Series [9] concerns Rattus norvegicus. The series is described as follows: Toxicity in Sprague-Dawley rat assessed as gastrointestinal side-effects at 2 to 6 mg/kg, po. The class given is organism-based. On the set-up: dose 2-6 mg/kg, route oral. As to conditions: in vivo. An outline of the steps: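 Diet-induced obese rats dosed orally at 2 and 6 mg/kg for 5 days and monitored for gastrointestinal side-effects.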

Series [10] is described as follows: Bioavailability in Sprague-Dawley rat portal system. It is filed as ADME, organism-based.
Series [11] can be described thus: fCmax in Sprague-Dawley rat portal system. It is filed as ADME.
The nature of series [12]: Cmax in Sprague-Dawley rat plasma at 6 mg/kg, po. The class given is ADME, organism-based. Also on record: dose 6 mg/kg, route oral. A digest of the protocol: (§3)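 Male Sprague–Dawley rats dosed iv or po. Oral doses given in SDD formulation. Plasma PK parameters reported as mean of n = 3 rats.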
Series [13] in a line: Drug level in C57Bl/6J mouse bile at 0.6 mg/kg. The class given is ADME, organism-based. On the set-up: dose 0.6 mg/kg. The conditions noted are these: in vivo.
A further series has as its system Blood. The series is described as follows: Drug level in C57Bl/6J mouse blood at 0.6 mg/kg. As to conditions: in vivo. On the set-up: dose 0.6 mg/kg. The class given is ADME, organism-based.
Series [14] relates to Mus musculus. The series is described as follows: Antiobesity in C57Bl/6J mouse assessed as reduction in gall bladder weight at 0.2 mg/kg, po measured after 24 hr relative to control. The class given is functional. Also on record: scale not given: the % may be the effect or the level left.
Series [15] has as its system Mus musculus. The series is described as follows: Antiobesity in C57Bl/6J mouse assessed as decrease in food intake at 0.2 mg/kg, po measured after 2 hr relative to control. It is filed as functional. On the set-up: scale not given: the % may be the effect or the level left. An outline of the steps:
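Mice fasted overnight, then refed. Compound given orally in SDD formulation at increasing doses. Food intake measured at 2 h against vehicle-treated mice. Minimally efficacious dose defined as significant inhibition (p <0.05).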

For a further series, the system named is Plasma. The series is described as follows: Plasma clearance in Sprague-Dawley rat at 0.3 mg/kg, iv. It is filed as ADME, organism-based. Also on record: dose 0.3 mg/kg, route intravenous. The conditions noted are these: in vivo. A digest of the protocol:
as §3

The nature of series [16]: Oral bioavailability in Sprague-Dawley rat at 6 mg/kg. It is filed as ADME, organism-based. As to conditions: in vivo. A digest of the protocol:
as §3

Series [17] concerns Rattus norvegicus. The series is described as follows: fCmax in Sprague-Dawley rat at 6 mg/kg, po. The class given is ADME, organism-based. On the set-up: dose 6 mg/kg, route oral. The conditions noted are these: in vivo. A digest of the protocol: as §3
Series [18] in a line: Tmax in Sprague-Dawley rat at 6 mg/kg, po. It is filed as ADME, organism-based. On the set-up: dose 6 mg/kg, route oral. As to conditions: in vivo. An outline of the steps:
as §3

Series [19] in a line: Volume of distribution at steady state in Sprague-Dawley rat at 0.3 mg/kg, iv. It is filed as ADME, organism-based. On the set-up: dose 0.3 mg/kg, route intravenous. The conditions noted are these: in vivo, read-out: Vdss. An outline of the steps:
as §3

Series [20] is described as follows: AUC (0 to last) in Sprague-Dawley rat at 0.3 mg/kg, iv. The class given is ADME, organism-based. The conditions noted are these: plasma. Also on record: time 0 - last, dose 0.3 mg/kg, route intravenous. A digest of the protocol: as §3
Series [21] is described as follows: AUC (0 to last) in Sprague-Dawley rat at 6 mg/kg, po. The class given is ADME, organism-based. On the set-up: dose 6 mg/kg, route oral, time 0 - last. As to conditions: plasma. A digest of the protocol: as §3
Series [22] is described as follows: Half life in Sprague-Dawley rat at 0.3 mg/kg, iv. It is filed as ADME, organism-based. On the set-up: dose 0.3 mg/kg, route intravenous. The conditions noted are these: in vivo. An outline of the steps: as §3
In series [23] the test system is Rattus norvegicus. The series is described as follows: Antiobesity in diet-induced obese Sprague-Dawley rat assessed as decrease in body weight gain at 2 mg/kg, po measured after 5 days. Also on record: scale not given: the % may be the effect or the level left. The class given is functional.
Series [24] concerns Rattus norvegicus. The series is described as follows: Antiobesity in diet-induced obese Sprague-Dawley rat assessed as decrease in body weight gain at 6 mg/kg, po measured after 5 days. On the set-up: scale not given: the % may be the effect or the level left. It is filed as functional.
In series [25] the test system is Rattus norvegicus. The series is described as follows: Antiobesity in diet-induced obese Sprague-Dawley rat assessed as decrease in food intake at 2 mg/kg, po measured after 5 days relative to control. On the set-up: scale not given: the % may be the effect or the level left. It is filed as functional.
Series [26] relates to Rattus norvegicus. The series is described as follows: Antiobesity in diet-induced obese Sprague-Dawley rat assessed as decrease in food intake at 6 mg/kg, po measured after 5 days relative to control. It is filed as functional. Also on record: scale not given: the % may be the effect or the level left.

As for `O=C1C(Cc2c[nH]c3ccccc23)c2nnc(-c3ccccc3)n2-c2ccccc2N1CC(=O)N1CCCC1c1ccccc1` (mixture of isomers), the concentration giving a half-maximal response (EC50) in [1] was found to be 2120 nM. Besides, the Efficacy in series [2] came out at 83%. In [3], this compound showed an IC50 of 168 nM.
For the compound `COCCC1CCCCN1C(=O)CN1C(=O)[C@@H](Cc2n[nH]c3ccccc23)c2nnc(-c3ccccc3)n2-c2ccccc21` (single isomer, unassigned), in series [1], the 50% effective concentration (EC50) was determined as 2.7 nM. Moreover, the Efficacy in series [2] was determined as 100%. Further, in series [4], the logD was 3.1. The same compound yielded a CL free in series [5] of 154 µL/min/mg. Further, the Activity in the series on Mus musculus [6] is recorded as 85%. Besides, the dose excreted at 24 h in series [7] came out at 0.26%. Also, in series [3], the IC50 turned out to be 9.9 nM.
As to `O=C(CN1C(=O)C(Cc2c[nH]c3ccccc23)c2nnc(-c3ccccc3)n2-c2ccccc21)N1CCC(Cc2ccccc2)C1` (mixture of isomers), the 50% effective concentration (EC50) in series [1] is 1310 nM. For the same compound, the Efficacy in series [2] turned out to be 85%. In addition, the clearance in series [8] stood at 148 µL/min/mg. For the same compound, the IC50 in series [3] came to 68.6 nM.
On to `Cc1cc(C)cc(C[C@H]2CCCCN2C(=O)CN2C(=O)[C@@H](Cc3n[nH]c4ccccc34)c3nnc(-c4ccccc4)n3-c3ccccc32)c1`, for which the Activity entry in the series with Rattus norvegicus [9] is recorded as “Non-toxic”; in the series on Mus musculus [6] it was 89%; with Mus musculus [14], 19%; in the series with Mus musculus [15] it was 34%; in the series with Rattus norvegicus [23] it was 22%; in the series on Rattus norvegicus [24] it was 44%. Also, the Activity is listed as 19% in the series on Rattus norvegicus [25] and 25% in the series on Rattus norvegicus [26]. Further, the bioavailability in series [10] came out at 0.56%; in series [16], 0.13%. The figures for the fCmax (in series [11]; in the series with Rattus norvegicus [17]) were 0.063 nM and 0.014 nM, respectively. In [12], the highest level (Cmax) was 0.46 ng/mL. The Drug uptake entry (in series [13]; with Blood) was “Not Active” in each case. For the same compound, the Efficacy in series [2] is 89%. Also, the log distribution coefficient (logD) in series [4] came out at 5.6. For the same compound, the CL free in series [5] is 2300 µL/min/mg. Further, in series [7], the dose excreted at 24 h came to 0.044%. Also, in the series on Plasma, the clearance came out at 176 mL/min/kg. Also, in series [18], the Tmax stood at 0.25 h. Also, the Vd in [19] amounted to 17.6 L/kg. Further, the AUC(0-t) in [20] was 29 ng·h/mL; in series [21] it was 0.74 ng·h/mL. The half-life in series [22] is 2.04 h.
With `O=C1C(Cc2c[nH]c3ccccc23)c2nnc(-c3ccccc3)n2-c2ccccc2N1CC(=O)N1CCCCC1Cc1ccccn1` (mixture of isomers), in [1], the 50% effective concentration (EC50) was found to be 31.9 nM. In addition, the Efficacy in [2] was 105%. In [8], the clearance worked out at 114 µL/min/mg. Also, the IC50 in series [3] was 93.3 nM.
With `CC(C)N(Cc1ccccc1)C(=O)CN1C(=O)[C@@H](Cc2n[nH]c3ccccc23)c2nnc(-c3ccccc3)n2-c2ccccc21`, the concentration giving a half-maximal response (EC50) in series [1] stood at 380 nM. For the same compound, in [2], the Efficacy was 72%. Moreover, the log distribution coefficient (logD) in series [4] stood at 4.7. In series [3], this compound had a half-inhibitory concentration (IC50) of 38.1 nM.
Turning to `O=C1C(Cc2c[nH]c3ccccc23)c2nnc(-c3ccccc3)n2-c2ccccc2N1CC(=O)N1CCCCC1c1ccccc1` (mixture of isomers), in [1], the half-maximal effective concentration (EC50) turned out to be 1670 nM. Besides, the Efficacy in series [2] is 87%. In [3], this compound registered an IC50 of 248 nM.
Regarding `O=C1C(Cc2c[nH]c3ccccc23)c2nnc(-c3ccccc3)n2-c2ccccc2N1CC(=O)N1CCCC1Cc1ccccn1` (mixture of isomers), in series [1], the EC50 turned out to be 560 nM. Further, in series [2], the Efficacy was 86%. The same compound displayed a clearance in [8] of 212 µL/min/mg. For the same compound, the concentration for half-maximal inhibition (IC50) in series [3] was 373 nM.
The matching figures for `O=C1C(Cc2c[nH]c3ccccc23)c2nnc(-c3ccccc3)n2-c2ccccc2N1CC(=O)N1CCCCC1Cc1ccccc1` (mixture of isomers): 84.2 nM, 78%, 146 µL/min/mg and 44.7 nM.
